Assay results reported in ChEMBL document CHEMBL1128716, “4,5-Dihydro-3-(methanesulfonamidophenyl)-1-phenyl-1H-2,4-benzodiazepines: a novel class III antiarrhythmic agents” (J Med Chem, 1995).
Calls of active or inactive are those of the source.

How the values were obtained:
Oryctolagus cuniculus [1] = species on record: Oryctolagus cuniculus; assay: In vitro concentration at which cardiac refractoriness in rabbit is increased by 20 ms; format: functional; details: Heart
Procedure, shortened: (§1)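 Isolated hearts stimulated at twice threshold (1 mA minimum), equilibrated 45 min. ERP determined by scanning diastole with a single premature stimulus after 15 min at each of five cumulative concentrations. EC20 is the concentration raising ERP by 20 ms, estimated by linear regression of concentration–response data, in nM; n = 3–5 hearts.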

[2] = (§2) Displacement of [3H]BTX from sodium channel; set-up: species or system Canis lupus familiaris
Procedure, shortened: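 Canine cardiac sarcolemma vesicles (50 μg protein) incubated with 5 nM [3H]BTX-B, 60 min at 37 °C, triplicate. Nonspecific binding with 0.3 mM veratridine. Filtration read-out; IC50 in μM.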

[3] = target: Sodium channel protein type 5 subunit alpha (Homo sapiens, UniProt Q14524); assay: Blockade of Na+ current in frog oocytes expressing human cardiac sodium channel (HH1); format: cell-based, Oocyte
Procedure, shortened: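 HH1 transcripts injected into Xenopus laevis oocytes, incubated at room temperature 24–72 h. Two-microelectrode voltage clamp (3 M KCl electrodes), bath NaCl 140, KCl 2, CaCl2 1.8, MgCl2 1, HEPES 5 mM, pH 7.5, 21–23 °C. Holding −100 mV; peak current at the I–V maximum measured before and after test agent; IC50 in μM.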

Canis familiaris [4] = assay: Maximum increase in ERP(ms) after oral dose of the compound( 0.3 mg/kg) in mongrel dogs at a basic cycle length of 250 ms.; format: functional, Canis lupus familiaris
Procedure, shortened: (§3)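 Conscious instrumented dogs, at least 7 days after surgery, suspended in slings during normal sinus rhythm. After three baseline ERP measurements, 0.3 mg/kg given orally by gastric lavage. ERP taken every 15 min for 3 h with pacing at basic cycle lengths of 500, 400 and 250 ms. Value is the maximum ERP increase over that interval, mean ± SEM.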

Canis familiaris [5] = assay: Maximum increase in ERP(ms) after oral dose of the compound( 0.3 mg/kg) in mongrel dogs at a basic cycle length of 400 ms.; format: functional, Canis lupus familiaris; procedure, shortened: as §3
Canis familiaris [6] = assay: Maximum increase in ERP(ms) after oral dose of the compound( 0.3 mg/kg) in mongrel dogs at a basic cycle length of 500 ms.; format: functional, Canis lupus familiaris; procedure, shortened: as §3
[7] = Displacement of [3H]D-888 from canine cardiac calcium channel; format: tissue-based, Canis lupus familiaris, Heart
Procedure, shortened: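 Canine cardiac sarcolemma vesicles (50 μg protein) with 5 nM [3H]D888 in 50 mM Tris-HCl pH 7.4, 0.1% BSA, 90 min at 25 °C, triplicate. Nonspecific binding defined with 31.6 μM (S)-verapamil. Bound ligand collected by filtration on polyethylenimine-treated filters; IC50 in μM.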

Canis familiaris [8] = assay: Maximum increase in ERP(ms) after oral dose of the compound( 0.3 mg/kg) in mongrel dogs at a basic cycle […].; format: functional, Canis lupus familiaris; procedure, shortened: as §3
Oryctolagus cuniculus [9] = species on record: Oryctolagus cuniculus; assay: In vitro concentration at which cardiac refractoriness in rabbit (ERP-effective refractory period) is increased by 20 ms; inactive at 1000; format: functional; details: Heart; procedure, shortened: as §1
Canis familiaris [10] = assay: Prolongation of ERP(effective refractory […]) in mongrel dogs over a 3 hour interval following oral administration (0.3 mg/kg), pacing at a basic cycle length of 250 ms.; format: functional, Canis lupus familiaris; procedure, shortened: as §3
Canis familiaris [11] = assay: Prolongation of ERP(effective refractory […]) in mongrel dogs over a 3 hour interval following oral administration (0.3 mg/kg), pacing at a basic cycle length of 400 ms.; format: functional, Canis lupus familiaris; procedure, shortened: as §3
Canis familiaris [12] = assay: The orally dosed values in animals (0.3 mg/kg) represent the maximum increase in ERP observed over a 3 hour interval. Pacing was done at basic cycle lengths of 500 ms.; format: functional, Canis lupus familiaris; procedure, shortened: as §3
[13] = as §2

Sequence of Sodium channel protein type 5 subunit alpha (Q14524 whole entry): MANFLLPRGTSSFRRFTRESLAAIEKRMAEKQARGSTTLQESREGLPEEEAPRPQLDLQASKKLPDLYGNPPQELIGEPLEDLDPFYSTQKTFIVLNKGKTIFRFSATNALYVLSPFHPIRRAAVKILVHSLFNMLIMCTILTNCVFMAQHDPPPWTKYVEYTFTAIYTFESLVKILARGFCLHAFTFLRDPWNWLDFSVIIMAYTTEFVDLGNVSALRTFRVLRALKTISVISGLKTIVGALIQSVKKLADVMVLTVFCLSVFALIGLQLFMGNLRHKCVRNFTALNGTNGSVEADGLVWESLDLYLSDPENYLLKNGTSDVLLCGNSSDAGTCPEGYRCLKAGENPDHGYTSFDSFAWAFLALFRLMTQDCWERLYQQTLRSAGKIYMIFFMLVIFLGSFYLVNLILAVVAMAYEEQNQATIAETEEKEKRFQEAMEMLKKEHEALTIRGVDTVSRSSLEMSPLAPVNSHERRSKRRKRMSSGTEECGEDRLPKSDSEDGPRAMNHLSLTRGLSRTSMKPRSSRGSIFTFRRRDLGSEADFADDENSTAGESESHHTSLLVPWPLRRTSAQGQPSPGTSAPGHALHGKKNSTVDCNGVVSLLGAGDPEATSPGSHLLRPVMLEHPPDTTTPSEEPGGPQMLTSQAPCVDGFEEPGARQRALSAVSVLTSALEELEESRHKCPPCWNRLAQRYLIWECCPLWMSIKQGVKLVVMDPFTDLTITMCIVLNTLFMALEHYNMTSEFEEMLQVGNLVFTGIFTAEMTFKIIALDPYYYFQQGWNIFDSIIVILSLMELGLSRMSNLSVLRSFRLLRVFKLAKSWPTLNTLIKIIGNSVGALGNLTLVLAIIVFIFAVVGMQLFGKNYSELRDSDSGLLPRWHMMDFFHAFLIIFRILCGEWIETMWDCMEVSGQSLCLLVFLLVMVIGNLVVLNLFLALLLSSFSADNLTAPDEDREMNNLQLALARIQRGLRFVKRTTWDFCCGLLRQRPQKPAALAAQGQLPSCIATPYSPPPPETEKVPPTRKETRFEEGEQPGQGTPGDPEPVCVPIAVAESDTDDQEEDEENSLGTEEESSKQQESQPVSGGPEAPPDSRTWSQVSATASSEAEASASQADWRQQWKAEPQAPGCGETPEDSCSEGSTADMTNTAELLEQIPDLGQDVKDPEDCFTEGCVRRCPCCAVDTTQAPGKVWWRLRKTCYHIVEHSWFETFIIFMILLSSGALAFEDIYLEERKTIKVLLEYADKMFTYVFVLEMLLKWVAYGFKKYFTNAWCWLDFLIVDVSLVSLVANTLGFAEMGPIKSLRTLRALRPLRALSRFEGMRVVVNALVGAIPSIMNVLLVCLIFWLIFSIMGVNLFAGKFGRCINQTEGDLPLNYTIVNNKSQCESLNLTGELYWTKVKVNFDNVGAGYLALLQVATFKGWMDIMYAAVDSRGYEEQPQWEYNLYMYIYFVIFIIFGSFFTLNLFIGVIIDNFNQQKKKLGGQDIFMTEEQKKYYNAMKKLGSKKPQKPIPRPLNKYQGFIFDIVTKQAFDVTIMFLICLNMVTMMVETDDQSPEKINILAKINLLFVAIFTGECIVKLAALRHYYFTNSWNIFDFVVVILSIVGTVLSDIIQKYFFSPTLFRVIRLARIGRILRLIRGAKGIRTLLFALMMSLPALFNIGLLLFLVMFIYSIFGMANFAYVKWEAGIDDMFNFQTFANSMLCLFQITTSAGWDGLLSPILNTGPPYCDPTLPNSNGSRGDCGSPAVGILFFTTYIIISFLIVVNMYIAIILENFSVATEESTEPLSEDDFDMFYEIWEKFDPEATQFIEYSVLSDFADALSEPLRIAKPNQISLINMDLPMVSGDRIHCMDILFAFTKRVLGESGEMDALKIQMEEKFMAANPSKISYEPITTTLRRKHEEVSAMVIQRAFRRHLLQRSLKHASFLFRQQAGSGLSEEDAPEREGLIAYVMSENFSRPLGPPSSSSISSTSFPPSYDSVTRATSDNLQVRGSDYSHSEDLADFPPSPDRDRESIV

## CN1Cc2ccccc2C(c2ccc(Cl)c(Cl)c2)N=C1OCc1ccc(NS(C)(=O)=O)cc1 (centres undefined)
Oryctolagus cuniculus [1]
  EC20: 2 nM

## CN1Cc2ccccc2[C@H](c2ccccc2)N=C1OCc1ccc(NS(C)(=O)=O)cc1.O=C(O)/C=C/C(=O)O
[2]
  IC50: 6900 nM
[3]
  IC50: > 30000 nM
Canis familiaris [4]
  ERP observations: 18
Canis familiaris [5]
  ERP observations: 20
Canis familiaris [6]
  ERP observations: 18
Oryctolagus cuniculus [1]
  EC20: 4 nM
[7]
  IC50: 900 nM

## CN1Cc2ccccc2C(c2ccc(F)cc2F)N=C1CCc1ccc(NS(C)(=O)=O)cc1 (centres undefined)
Oryctolagus cuniculus [1]
  EC20: 4 nM

## CN1Cc2ccc(NS(C)(=O)=O)cc2C(c2ccccc2)N=C1CCc1ccccc1 (centres undefined)
Oryctolagus cuniculus [1]
  EC20: 655 nM

## CN1Cc2ccccc2C(c2ccc(NS(C)(=O)=O)cc2)N=C1CCc1ccccc1 (centres undefined)
Oryctolagus cuniculus [1]
  EC20: 780 nM

## CN1Cc2ccccc2[C@@H](c2ccc(F)cc2F)N=C1CCc1ccc(NS(C)(=O)=O)cc1.Cl
[2]
  IC50: 2500 nM
[3]
  IC50: > 100000 nM
Canis familiaris [4]
  ERP observations: 22
Canis familiaris [5]
  ERP observations: 33
Canis familiaris [6]
  ERP observations: 33
Oryctolagus cuniculus [1]
  EC20: 8 nM
[7]
  IC50: 1100 nM

## CN1Cc2ccccc2[C@H](c2ccc(Cl)cc2)N=C1OCc1ccc(NS(C)(=O)=O)cc1
Oryctolagus cuniculus [1]
  EC20: 4 nM

## CN1Cc2ccccc2C(c2ccccc2)N=C1CCc1ccccc1NS(C)(=O)=O (centres undefined)
Oryctolagus cuniculus [1]
  EC20: 500 nM

## CN1Cc2ccccc2C(c2ccccc2)N=C1CCc1ccc(NS(=O)(=O)C(F)(F)F)cc1 (centres undefined)
Oryctolagus cuniculus [1]
  EC20: 520 nM

## CSc1ccc([C@H]2N=C(OCc3ccc(NS(C)(=O)=O)cc3)N(C)Cc3ccccc32)cc1.Cl
[2]
  IC50: 1000 nM
Canis familiaris [4]
  ERP observations: 28
Canis familiaris [5]
  ERP observations: 33
Canis familiaris [6]
  ERP observations: 33
Oryctolagus cuniculus [1]
  EC20: 7 nM
[7]
  IC50: 700 nM

## CN1Cc2ccccc2C(c2ccccc2)N=C1CCc1ccc(NS(C)(=O)=O)cc1 (centres undefined)
Oryctolagus cuniculus [1]
  EC20: 20 nM

## CN1Cc2ccccc2C(c2ccc(NS(C)(=O)=O)cc2)N=C1OCc1ccc(NS(C)(=O)=O)cc1 (centres undefined)
Oryctolagus cuniculus [1]
  EC20: 140 nM

## CSc1ccc(C2N=C(OCc3ccc(NS(C)(=O)=O)cc3)N(C)Cc3ccccc32)cc1 (centres undefined)
Oryctolagus cuniculus [1]
  EC20: 4 nM

## CSc1ccc([C@@H]2N=C(OCc3ccc(NS(C)(=O)=O)cc3)N(C)Cc3ccccc32)cc1.Cl
[2]
  IC50: 3000 nM
[3]
  IC50: > 30000 nM
Canis familiaris [8]
  ERP observations: 20
Canis familiaris [4]
  ERP observations: 11
Canis familiaris [6]
  ERP observations: 28
Oryctolagus cuniculus [1]
  EC20: 8 nM
[7]
  IC50: 1100 nM

## CN1Cc2ccccc2[C@H](c2ccc(F)cc2F)N=C1CCc1ccc(NS(C)(=O)=O)cc1.Cl
[2]
  IC50: 3600 nM
[3]
  IC50: > 100000 nM
Canis familiaris [4]
  ERP observations: 21
Canis familiaris [5]
  ERP observations: 27
Canis familiaris [6]
  ERP observations: 28
Oryctolagus cuniculus [1]
  EC20: 7 nM
[7]
  IC50: 500 nM

## CN1Cc2ccccc2C(c2ccccc2)N=C1OCc1ccc(NS(C)(=O)=O)cc1 (centres undefined)
Oryctolagus cuniculus [1]
  EC20: 6 nM

## CN1Cc2ccccc2C(c2ccc(NS(C)(=O)=O)cc2)N=C1CCc1ccc(NS(C)(=O)=O)cc1 (centres undefined)
Oryctolagus cuniculus [9]
  EC20: inactive

## CN(CCOc1ccc(NS(C)(=O)=O)cc1)CCc1ccc(NS(C)(=O)=O)cc1 [DOFETILIDE]
Canis familiaris [10]
  ERP observations: 21
Canis familiaris [11]
  ERP observations: 28
Canis familiaris [12]
  ERP observations: 30
Oryctolagus cuniculus [1]
  EC20: 2 nM

## CN1Cc2ccccc2[C@@H](c2ccccc2)N=C1OCc1ccc(NS(C)(=O)=O)cc1.O=C(O)/C=C/C(=O)O
[13]
  IC50: 5200 nM
[3]
  IC50: 126000 nM
Canis familiaris [4]
  ERP: 31 ms
Canis familiaris [5]
  ERP: 36 ms
Canis familiaris [6]
  ERP: 40 ms
Oryctolagus cuniculus [1]
  EC20: 1.5 nM

## CN1Cc2c(NS(C)(=O)=O)cccc2C(c2ccccc2)N=C1CCc1ccccc1 (centres undefined)
Oryctolagus cuniculus [9]
  EC20: inactive

## CN1Cc2ccccc2C(c2ccc(Cl)cc2)N=C1CCc1ccc(NS(C)(=O)=O)cc1 (centres undefined)
Oryctolagus cuniculus [1]
  EC20: 10 nM

## CN1Cc2ccccc2[C@@H](c2ccc(Cl)cc2)N=C1OCc1ccc(NS(C)(=O)=O)cc1
Oryctolagus cuniculus [1]
  EC20: 2 nM

## COc1ccc(C2N=C(OCc3ccc(NS(C)(=O)=O)cc3)N(C)Cc3ccccc32)cc1 (centres undefined)
Oryctolagus cuniculus [1]
  EC20: 4 nM

## CN1Cc2ccccc2C(c2ccccc2)N=C1CCc1ccccc1 (centres undefined)
Oryctolagus cuniculus [1]
  EC20: 60 nM

## CN1Cc2ccccc2C(c2ccc(Cl)cc2)N=C1SCc1ccc(NS(C)(=O)=O)cc1 (centres undefined)
Oryctolagus cuniculus [1]
  EC20: 5.5 nM

## CN1Cc2ccccc2C(c2ccc(Cl)cc2)N=C1OCc1ccc(NS(C)(=O)=O)cc1 (centres undefined)
Oryctolagus cuniculus [1]
  EC20: 3 nM

## CCS(=O)(=O)Nc1ccc(CCC2=NC(c3ccccc3)c3ccccc3CN2C)cc1 (centres undefined)
Oryctolagus cuniculus [1]
  EC20: 100 nM
